The record followed here is PubChem BioAssay.

The source made the active and inactive calls.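 How the source made its calls, unless noted: active means viability at or under a set limit in both replicates, limit being median viability minus 3 SD (cut at about 48% in these data, passing the limit was not always enough); inconclusive means at or under the limit in just one replicate; inactive means at or above the limit in both replicates.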

As a reminder, the viability is a read-out of living cells in per cent, often relative to untreated cells. One may read the inhibition as the change of the read-out against control, counted positive when it falls.

The nature of assay [1]: HUVEC growth inhibition – cell-based, human, primary screen (AID 575;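 active means viability at or below 30% in both replicate assays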;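 further: 100% = median of untreated cell wells with 0.1% DMSO on each plate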). The conditions noted are these: HUVEC proliferation, CellTiter-Glo luminescence, 72 h; at 10 µM; stronger effect = lower value. A digest of the protocol: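 System – primary HUVEC, no more than 12 passages · Medium – Low-serum (2% FBS) EBM, supplemented · Times – 72 h exposure, 37 °C, 5% CO2, 30 min RT equilibration · Measured by – luminescent ATP assay · Read-out – % viability relative to median vehicle-well signal on each plate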
In general terms: ATP-based viability assays read luminescence as a measure of living cells.

Assay [2] can be described thus: growth inhibitors of H69AR lung tumor, primary screen, human, duplicate replicates (AID 580).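 Further: 100% = mean luminescence of untreated wells and 0% = no signal.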 The conditions noted are these: H69AR lung tumor cells viability, ATP luminescence, 72 h; at 10 µM; stronger effect = lower value.
Assay [3] in a line: reversal of MRP1-mediated doxorubicin resistance, pilot screen, H69AR cells, doxorubicin co-treatment (AID 601;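 active means viability loss from added drug above about 55%, and viability with drug at most 40%, in both replicates, limit read from the data, passing the limit was not always enough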). To be noted: CellTiter-Glo, 72 h, at 10 µM; for differential viability (reversal): stronger effect = higher value.
Assay [4] is described as follows: 384-well plate pilot, post-Golgi transport modulator project, inhibition of yeast transport mutant growth (AID 636; in the data active means inhibition above about 31%). To be noted: absorbance 615 nm, about 18 h, stronger effect = higher value.
Assay [5] can be described thus: growth suppression of yeast trafficking mutant, preliminary HTS, modulators of trafficking downstream of Golgi apparatus project, 1536-format plate, OD 615 nm (AID 637; in the data active means inhibition above about 30%). The conditions noted are these: yeast transport mutant growth, absorbance 615 nm, 18 h; stronger effect = higher value.
The mark [6] stands for this setting: H69AR cells + 2 uM doxorubicin, measured here: viability with 2 uM doxorubicin, stronger effect = lower value.
The mark [7] stands for this setting: H69AR cells, compound alone cytotoxicity.

On to `CCn1c(SCC(=O)Nc2ccc(C(=O)OC)cc2)nnc1-c1cccs1`, for which the viability in assay [1] is 109% (inactive); in assay [2], 92.3% (inactive); in assay [3] (setting [6]), 86.6%; in assay [3] (setting [7]) it was 92.3%. Besides, the differential viability (reversal) in assay [3] (H69AR cells + 2 uM doxorubicin) was 5.75% (inactive). The inhibition is -6% (inactive) in assay [4] and 6.98% (inactive) in assay [5].
On to `O=S(=O)(NCCc1ccncc1)c1cc(Br)ccc1F`, for which the viability was 97.5% (inactive) in assay [1], 98.2% (inactive) in assay [2], 84.8% in assay [3] (setting [6]) and 98.2% in assay [3] (setting [7]). Also, in assay [3] (H69AR cells + 2 uM doxorubicin), the differential viability (reversal) is 13.4% (inactive). For the same molecule, the inhibition is -3.9% (inactive) in assay [4] and 13.5% (inactive) in assay [5].
For `O=C(Nc1ccccc1C(=O)N1CCOCC1)c1ccncc1`, the viability in assay [1] is 96.4% (inactive); in assay [2], 101% (inactive); in assay [3] (setting [6]), 93.6%; in assay [3] (setting [7]), 101%. In assay [3] (H69AR cells + 2 uM doxorubicin), the differential viability (reversal) is 7.54% (inactive). Further, the inhibition was -1.43% (inactive) in assay [4] and -2.22% (inactive) in assay [5].
`CC(C)c1ccc(NC(=O)C2CC(=O)N(C(C)C)C2)cc1` (stereo not given): the viability is 89.2% (inactive) in assay [1], 90.8% (inactive) in assay [2], 87.3% in assay [3] (setting [6]) and 90.8% in assay [3] (setting [7]). In addition, the differential viability (reversal) in assay [3] (H69AR cells + 2 uM doxorubicin) is 3.6% (inactive). Moreover, the figures for the inhibition in assay [4] and in assay [5] were -2.34% (inactive) and -2.86% (inactive), respectively.
Turning to `Cc1cc(C)c(C#N)c(SCc2ccc(C#N)cc2)n1`, the viability in assay [1] is 44.7% (inactive); in assay [2], 68.5% (inactive); in assay [3] (setting [6]), 75.6%; in assay [3] (setting [7]), 68.5%. In assay [3] (H69AR cells + 2 uM doxorubicin), the differential viability (reversal) is -7.06% (inactive). Besides, the inhibition in assay [4] was -2.27% (inactive); in assay [5] it was -2.86% (inactive).
Regarding `Cc1ccc(Nc2nnns2)cc1C`, the viability in assay [1] is 84.6% (inactive); in assay [2] it was 99.8% (inactive); in assay [3] (setting [6]), 89.7%; in assay [3] (setting [7]), 99.8%. For the same molecule, the differential viability (reversal) in assay [3] (H69AR cells + 2 uM doxorubicin) is 10.1% (inactive). The inhibition in assay [4] was -1.04% (inactive); in assay [5] it was -3.02% (inactive).
As for `Cn1cnc2c1c(=O)n(Cc1cccc(Br)c1)c(=O)n2C`, the viability is 90.3% (inactive) in assay [1], 86.9% (inactive) in assay [2], 82.6% in assay [3] (setting [6]) and 86.9% in assay [3] (setting [7]). Moreover, the differential viability (reversal) in assay [3] (H69AR cells + 2 uM doxorubicin) was 4.32% (inactive). For the same molecule, the inhibition was -4% (inactive) in assay [4] and 5.24% (inactive) in assay [5].
On to `CCCCn1c(SCc2cccnc2)nc2c1c(=O)n(C)c(=O)n2C`, for which the viability in assay [1] is 121% (inactive); in assay [2], 92.8% (inactive); in assay [3] (setting [6]), 79.2%; in assay [3] (setting [7]), 92.8%. Besides, the differential viability (reversal) in assay [3] (H69AR cells + 2 uM doxorubicin) was 13.7% (inactive). In addition, the inhibition in assay [4] was -7.76% (inactive); in assay [5], -2.86% (inactive).
As for `Cc1ccc(S(=O)(=O)Cn2nnnc2C(C(C)C)N2CCN(C(=O)c3ccco3)CC2)cc1` (stereo not given), the viability was 94.8% (inactive) in assay [1], 91.3% (inactive) in assay [2], 83.1% in assay [3] (setting [6]) and 91.3% in assay [3] (setting [7]). The differential viability (reversal) in assay [3] (H69AR cells + 2 uM doxorubicin) was 8.2% (inactive). The inhibition in assay [4] was -4% (inactive); in assay [5] it was -4.29% (inactive).
Consider `Cc1ccccc1C(=O)N1CCC(C(=O)Nc2ccc(S(=O)(=O)N3CCCC3)cc2)CC1`, for which the viability in assay [1] was 97.1% (inactive); in assay [2], 78.8% (inactive); in assay [3] (setting [6]) it was 82.7%; in assay [3] (setting [7]), 78.8%. The differential viability (reversal) in assay [3] (H69AR cells + 2 uM doxorubicin) was -3.87% (inactive). Besides, the figures for the inhibition in assay [4] and in assay [5] were -4.55% (inactive) and -3.49% (inactive), respectively.
For `COc1cccc(C(=O)CSc2nnc(COc3cccc4cccnc34)o2)c1`, the viability was 90.3% (inactive) in assay [1], 81% (inactive) in assay [2], 83.7% in assay [3] (setting [6]) and 81% in assay [3] (setting [7]). In addition, the differential viability (reversal) in assay [3] (H69AR cells + 2 uM doxorubicin) was -2.74% (inactive). The inhibition in assay [4] is 4.87% (inactive); in assay [5] it was -7.94% (inactive).
For `Cc1cc(=O)oc2c(CN3CCN(C)CC3)c(O)c(Cl)cc12`, the viability in assay [1] was 101% (inactive); in assay [2], 90.7% (inactive); in assay [3] (setting [6]) it was 84.5%; in assay [3] (setting [7]), 90.7%. Also, in assay [3] (H69AR cells + 2 uM doxorubicin), the differential viability (reversal) is 6.16% (inactive). Also, the values for the inhibition in assay [4] and in assay [5] were -6.05% (inactive) and -0.95% (inactive), respectively.
Regarding `Cc1ccc(SC(C)c2nc(-c3ccccc3)no2)cc1` (stereo not given), the viability in assay [1] was 114% (inactive); in assay [2], 99.9% (inactive); in assay [3] (setting [6]), 95.2%; in assay [3] (setting [7]), 99.9%. The differential viability (reversal) in assay [3] (H69AR cells + 2 uM doxorubicin) was 4.68% (inactive). Also, the inhibition was -6.13% (inactive) in assay [4] and -5.08% (inactive) in assay [5].
On to `CC1CCN(c2nc3c(c(=O)n(C)c(=O)n3C)n2Cc2ccccc2)CC1`, for which the viability was 79.2% (inactive) in assay [1], 88.1% (inactive) in assay [2], 47% in assay [3] (setting [6]) and 88.1% in assay [3] (setting [7]). Besides, in assay [3] (H69AR cells + 2 uM doxorubicin), the differential viability (reversal) was 41.1% (inactive). Moreover, the inhibition was -2.27% (inactive) in assay [4] and 21.6% (inactive) in assay [5].
For `CCOC(=O)CSc1nnc(-c2ccc(Cl)cc2Cl)o1`, the viability in assay [1] is 105% (inactive); in assay [2], 101% (inactive); in assay [3] (setting [6]), 97.4%; in assay [3] (setting [7]) it was 101%. Moreover, in assay [3] (H69AR cells + 2 uM doxorubicin), the differential viability (reversal) is 3.39% (inactive). The results for the inhibition in assay [4] and in assay [5] were -5.07% (inactive) and -0.16% (inactive), respectively.
For the molecule `COc1ccc(-c2nn3c(-c4cccc(C)c4)nnc3s2)cc1OC`, the viability in assay [1] was 51.1% (inactive); in assay [2], 35.2% (active); in assay [3] (setting [6]) it was 79.2%; in assay [3] (setting [7]), 35.2%. For the same molecule, the differential viability (reversal) in assay [3] (H69AR cells + 2 uM doxorubicin) is -44% (inactive). Besides, the inhibition is -0.4% (inactive) in assay [4] and -4.13% (inactive) in assay [5].
`Nc1nc(-c2ccccc2)cc(C(F)(F)F)n1`: the viability is 95.4% (inactive) in assay [1], 103% (inactive) in assay [2], 94.1% in assay [3] (setting [6]) and 103% in assay [3] (setting [7]). In assay [3] (H69AR cells + 2 uM doxorubicin), the differential viability (reversal) is 8.53% (inactive). Further, the inhibition in assay [4] was -3.51% (inactive); in assay [5], 1.27% (inactive).
Consider `CCCS(=O)(=O)N1CCC(C(=O)NCCN2CCCC2)CC1`, for which the viability in assay [1] was 96.5% (inactive); in assay [2], 94.9% (inactive); in assay [3] (setting [6]), 86.6%; in assay [3] (setting [7]), 94.9%. Also, in assay [3] (H69AR cells + 2 uM doxorubicin), the differential viability (reversal) was 8.3% (inactive). Besides, the inhibition in assay [4] is -3.2% (inactive); in assay [5] it was 2.86% (inactive).
Regarding `CCN1CCN(Cc2ccccc2NC(=O)Nc2ccc(C)cc2)CC1`, the viability was 89.7% (inactive) in assay [1], 98% (inactive) in assay [2], 86.8% in assay [3] (setting [6]) and 98% in assay [3] (setting [7]). Besides, the differential viability (reversal) in assay [3] (H69AR cells + 2 uM doxorubicin) was 11.2% (inactive). Moreover, the inhibition is -5.92% (inactive) in assay [4] and -0.16% (inactive) in assay [5].
For `Cn1cccc1C(=O)NC(=O)CSc1nnc(C2CC2)n1-c1ccccc1`, the viability in assay [1] was 102% (inactive); in assay [2] it was 85.7% (inactive); in assay [3] (setting [6]), 93%; in assay [3] (setting [7]), 85.7%. The differential viability (reversal) in assay [3] (H69AR cells + 2 uM doxorubicin) is -7.28% (inactive). The inhibition in assay [4] was -1.17% (inactive); in assay [5], -0.63% (inactive).
